Results on twelve compounds are retold here after ChEMBL document CHEMBL1144042, “Cytotoxic simplified tubulysin analogues” (J Med Chem, 2008).

For test [1], the system named is 1A9. Nature of the test: Cytotoxicity against human 1A9 cells. Format: functional, cell-based.
Test [2] in a line: Inhibition of rat brain tubulin polymerization. In a few lines:
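Rat brain tubulin (10 µM) mixed on ice with test compound at 0.5, 1, 2 and 4 µM in 0.8 M sodium glutamate, pH 6.6, with 0.4 mM GTP. Samples then warmed to 33 °C. Polymerization followed over time as optical density at 350 nm. IC50 taken from the concentration series.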

Test [3] has as its system HCT-15. The test is described as follows: Anticancer activity against multidrug-resistant human HCT15 cells. Format: functional.
Test [4] in a line: Anticancer activity against multidrug-resistant human KBV1 cells. Format: functional, cell-based. The following applies: KB-V1.

For `CCC(C)[C@H](NC(=O)[C@@H]1CCCN1)C(=O)N[C@H](CC(=O)c1nc(C(=O)N[C@@H](Cc2ccccc2)C[C@H](C)C(=O)O)cs1)C(C)C` (single isomer, unassigned), the IC50 (as a rule, the concentration at which inhibition is half-maximal) in test [1] was greater than 33000 nM.

For `CCC(C)[C@H](NC(=O)[C@H]1CCCN1C)C(=O)N[C@H](CC(=O)c1nc(C(=O)N[C@@H](Cc2ccccc2)C[C@H](C)C(=O)O)cs1)C(C)C` (single isomer, unassigned), the results for the IC50 in test [1] and in test [2] were 800 nM and 1000 nM, respectively. As for `CCC(C)[C@H](NC(=O)[C@@H]1CCCN1C)C(=O)N[C@H](CC(=O)c1nc(C(=O)N[C@@H](Cc2ccccc2)C[C@H](C)C(=O)O)cs1)C(C)C` (single isomer, unassigned), in test [1], half-maximal inhibition (IC50) required 18000 nM. In turn, `CC[C@@H](C)[C@H](NC(=O)[C@H]1CCCCN1)C(=O)N[C@H](CC(=O)c1nc(C(=O)N[C@@H](Cc2ccccc2)C[C@H](C)C(=O)O)cs1)C(C)C` registered an IC50 in test [1] of 23000 nM. On to `CC[C@@H](C)[C@H](NC(=O)[C@@H]1CCCCN1)C(=O)N[C@H](CC(=O)c1nc(C(=O)N[C@@H](Cc2ccccc2)C[C@H](C)C(=O)O)cs1)C(C)C`, for which, in test [1], the IC50 was 24000 nM.

`CCC(C)[C@H](NC(=O)[C@H]1CCCCN1C)C(=O)N[C@H](CC(=O)c1nc(C(=O)N[C@@H](Cc2ccccc2)C[C@H](C)C(=O)O)cs1)C(C)C` (single isomer, unassigned): the figures for the IC50 in test [1] and in test [2] were 200 nM and 1800 nM, respectively.

Turning to `COc1cc([C@@H]2c3cc4c(cc3[C@H](O)[C@H]3COC(=O)[C@H]23)OCO4)cc(OC)c1OC` [PODOFILOX], the IC50 in test [1] was 3 nM. Take `CN[C@H](C(=O)N[C@H](C(=O)N(C)[C@H](/C=C(\C)C(=O)O)C(C)C)C(C)(C)C)C(C)(C)c1ccccc1` [TALTOBULIN]: the IC50 in test [1] was 0.03 nM; in test [2] it was 1000 nM.

In turn, `CCC(C)[C@H](NC(=O)[C@H]1CCCN1)C(=O)N[C@H](CC(=O)c1nc(C(=O)N[C@@H](Cc2ccccc2)C[C@H](C)C(=O)O)cs1)C(C)C` (single isomer, unassigned) gave an IC50 in test [1] greater than 33000 nM. For `CC[C@@H](C)[C@H](NC(=O)[C@H]1CCCCN1C)C(=O)N(COC(=O)CC(C)C)[C@H](C[C@@H](OC(C)=O)c1nc(C(=O)N[C@@H](Cc2ccc(O)cc2)C[C@H](C)C(=O)O)cs1)C(C)C` [TUBULYSIN A], growth in test [3] was halved (GI50) at 0.12 nM. With `CCC(C)[C@H](NC(=O)[C@@H]1CCCCN1C)C(=O)N[C@H](CC(=O)c1nc(C(=O)N[C@@H](Cc2ccccc2)C[C@H](C)C(=O)O)cs1)C(C)C` (single isomer, unassigned), it took 25000 nM to reach half-maximal inhibition in test [1] (IC50). Consider `CCC(C)[C@H](NC(=O)[C@H]1CCCCN1C)C(=O)N(COC(=O)CC(C)C)[C@H](C[C@@H](OC(C)=O)c1nc(C(=O)N[C@@H](Cc2ccccc2)C[C@H](C)C(=O)O)cs1)C(C)C` (single isomer, unassigned) [TUBULYSIN D], for which it took 0.31 nM to reach half-maximal inhibition in test [4] (IC50).
